One assay has as its target Phosphodiesterase 1 (Rattus norvegicus, UniProt Q63421+Q9EPR9+Q01066). Briefly: Inhibitory activity against rat heart Phosphodiesterase 1(PDE1). Type of assay: protein assay.
The target in assay [1] is Phosphodiesterase 4 (Canis familiaris). Kind of assay: Inhibition of canine lung Phosphodiesterase 4 (PDE4).
Assay [2] has as its target T1, cGMP-dependent 3',5'-cyclic phosphodiesterase (Bos taurus, UniProt P14099).
T1 sequence (P14099 whole entry): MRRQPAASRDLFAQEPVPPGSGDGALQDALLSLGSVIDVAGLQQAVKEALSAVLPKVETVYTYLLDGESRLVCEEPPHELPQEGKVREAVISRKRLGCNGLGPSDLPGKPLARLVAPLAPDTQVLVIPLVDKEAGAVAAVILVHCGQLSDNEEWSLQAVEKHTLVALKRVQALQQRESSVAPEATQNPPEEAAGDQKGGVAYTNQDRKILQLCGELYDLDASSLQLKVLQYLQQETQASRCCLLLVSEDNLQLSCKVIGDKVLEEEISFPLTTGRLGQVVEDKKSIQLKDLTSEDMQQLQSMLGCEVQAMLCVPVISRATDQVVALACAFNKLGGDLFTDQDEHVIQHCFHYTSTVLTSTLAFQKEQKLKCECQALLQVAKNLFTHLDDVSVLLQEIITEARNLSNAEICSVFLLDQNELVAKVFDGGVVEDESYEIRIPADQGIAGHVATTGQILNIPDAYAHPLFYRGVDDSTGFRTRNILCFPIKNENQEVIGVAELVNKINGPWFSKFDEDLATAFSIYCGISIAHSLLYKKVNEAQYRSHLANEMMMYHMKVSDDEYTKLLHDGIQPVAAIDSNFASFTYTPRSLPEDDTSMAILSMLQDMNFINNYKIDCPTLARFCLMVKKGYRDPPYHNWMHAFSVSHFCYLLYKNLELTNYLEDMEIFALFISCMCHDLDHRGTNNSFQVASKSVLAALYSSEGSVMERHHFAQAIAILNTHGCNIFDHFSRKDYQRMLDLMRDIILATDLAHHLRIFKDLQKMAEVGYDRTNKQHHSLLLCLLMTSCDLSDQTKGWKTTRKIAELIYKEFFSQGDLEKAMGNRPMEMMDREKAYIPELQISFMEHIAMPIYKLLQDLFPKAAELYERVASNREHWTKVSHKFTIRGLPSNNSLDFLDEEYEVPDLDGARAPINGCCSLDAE
Briefly: Inhibition of bovine adrenal gland Phosphodiesterase 2 (PDE2). The method in brief:
(§1)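 Boiled, then snake-venom nucleotidase for 30 min at 37 °C, methanol stop, Dowex separation, scintillation counting. IC50 from log concentration-inhibition curve (≥4 points), mean of ≥2 duplicate experiments.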

In assay [3] the target is Phosphodiesterase 3 (Canis familiaris). Kind of assay: Inhibitory activity against canine heart Phosphodiesterase 3 (PDE3).
Assay [4] addresses cGMP-specific 3',5'-cyclic phosphodiesterase (Canis lupus familiaris, UniProt O77746). Kind of assay: Inhibitory activity against canine lung Phosphodiesterase 5 (PDE5). The method in brief: as §1
The nature of assay [5]: Relaxant effect on isolated rabbit corpus cavernosum. Conditions: target entry is the homologue from another species. In kind it is functional, tissue-based, Oryctolagus cuniculus.

pIC50: −log10 of the molar value. Bounds are passed on as bounds.

Regarding `COC(=O)c1c(-c2cc(OC)c(OC)c(OC)c2)c2ccc(OCc3ccncc3)cc2c(=O)n1-c1ccc(N)cc1.Cl.Cl`, the values for the IC50 (against Phosphodiesterase 1; in assay [1]; in assay [3]) were 9.5 µM, 7 µM and above 10 µM, respectively. The pIC50 (in general, the negative decadic logarithm of the IC50, by convention in mol/L) in assay [2] was below 5.00; in assay [4], 8.51. Moreover, the EC30 (commonly the concentration needed for an effect of 30%) in assay [5] amounted to 0.012 µM.

For the origin of these results see ChEMBL document CHEMBL1134770, “Novel, potent, and selective phosphodiesterase 5 inhibitors: synthesis and biological activities of a series of 4-aryl-1-isoquinolinone derivatives” (J Med Chem, 2001).
